According to ChEMBL document CHEMBL3580565, “Synthesis and Biological Evaluation of Cyclopentaquinoline Derivatives as Nonsteroidal Glucocorticoid Receptor Antagonists” (J Med Chem, 2015):

Key:
Estrogen receptor beta = Estrogen receptor beta (Homo sapiens, UniProt Q92731); assay: Displacement of fluormone ES2 from human recombinant estrogen receptor-beta expressed in insect Hi5 cells after 120 mins by fluorescence polarization assay; design: species or system BTI-TN-5B1-4
Outline: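 Assay run at Cerep. Fluorescence polarization with Fluormone ES2 tracer, using recombinant human ERα expressed in Sf9 cells and ERβ expressed in Hi5 cells.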

Rattus norvegicus [1] = assay: Antidepressant-like activity in Wistar rat assessed as decrease in immobility time at 30 mg/kg, po administered at 1, 5, 23.5 hrs prior to testing measured for 5 mins by forced swimming test relative to vehicle-treated control; type: functional; design: scale not given: the % may be the effect or the level left
Glucocorticoid receptor = target: T1, Glucocorticoid receptor (Homo sapiens, UniProt P04150); assay: Antagonist activity at human glucocorticoid receptor transfected in CHOK1 cells assessed as inhibition of dexamethasone-induced receptor transcriptional activity after 6 hrs by luciferase reporter gene assay; type: cell-based, CHO-K1
T1 sequence (P04150 whole entry): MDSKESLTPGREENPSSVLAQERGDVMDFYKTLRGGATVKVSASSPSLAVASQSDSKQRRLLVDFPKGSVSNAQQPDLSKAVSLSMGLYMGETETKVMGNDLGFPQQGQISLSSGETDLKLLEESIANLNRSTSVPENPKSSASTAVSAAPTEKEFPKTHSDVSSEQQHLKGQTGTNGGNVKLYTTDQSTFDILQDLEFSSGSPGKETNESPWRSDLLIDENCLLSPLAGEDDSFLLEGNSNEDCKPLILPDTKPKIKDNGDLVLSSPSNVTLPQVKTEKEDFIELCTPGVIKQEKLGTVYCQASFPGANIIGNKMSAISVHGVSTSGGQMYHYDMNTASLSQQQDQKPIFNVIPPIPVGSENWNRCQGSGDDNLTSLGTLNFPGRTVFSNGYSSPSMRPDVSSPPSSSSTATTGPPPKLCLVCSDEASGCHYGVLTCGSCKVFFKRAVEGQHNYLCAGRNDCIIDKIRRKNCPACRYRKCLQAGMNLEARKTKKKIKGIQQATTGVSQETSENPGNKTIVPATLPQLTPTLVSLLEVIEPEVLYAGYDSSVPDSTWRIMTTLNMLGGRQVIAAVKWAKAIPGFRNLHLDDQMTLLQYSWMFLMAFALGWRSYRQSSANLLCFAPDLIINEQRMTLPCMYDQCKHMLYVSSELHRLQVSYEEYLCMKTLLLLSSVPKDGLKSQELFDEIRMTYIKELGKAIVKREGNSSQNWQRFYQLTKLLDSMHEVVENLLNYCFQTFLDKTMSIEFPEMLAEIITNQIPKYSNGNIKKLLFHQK

Progesterone receptor = target: T2, Progesterone receptor (Homo sapiens, UniProt P06401); assay: Displacement of [3H]-progesterone from cytosolic fraction of human recombinant progesterone-B receptor by scintillation counting analysis
T2 sequence (P06401 whole entry): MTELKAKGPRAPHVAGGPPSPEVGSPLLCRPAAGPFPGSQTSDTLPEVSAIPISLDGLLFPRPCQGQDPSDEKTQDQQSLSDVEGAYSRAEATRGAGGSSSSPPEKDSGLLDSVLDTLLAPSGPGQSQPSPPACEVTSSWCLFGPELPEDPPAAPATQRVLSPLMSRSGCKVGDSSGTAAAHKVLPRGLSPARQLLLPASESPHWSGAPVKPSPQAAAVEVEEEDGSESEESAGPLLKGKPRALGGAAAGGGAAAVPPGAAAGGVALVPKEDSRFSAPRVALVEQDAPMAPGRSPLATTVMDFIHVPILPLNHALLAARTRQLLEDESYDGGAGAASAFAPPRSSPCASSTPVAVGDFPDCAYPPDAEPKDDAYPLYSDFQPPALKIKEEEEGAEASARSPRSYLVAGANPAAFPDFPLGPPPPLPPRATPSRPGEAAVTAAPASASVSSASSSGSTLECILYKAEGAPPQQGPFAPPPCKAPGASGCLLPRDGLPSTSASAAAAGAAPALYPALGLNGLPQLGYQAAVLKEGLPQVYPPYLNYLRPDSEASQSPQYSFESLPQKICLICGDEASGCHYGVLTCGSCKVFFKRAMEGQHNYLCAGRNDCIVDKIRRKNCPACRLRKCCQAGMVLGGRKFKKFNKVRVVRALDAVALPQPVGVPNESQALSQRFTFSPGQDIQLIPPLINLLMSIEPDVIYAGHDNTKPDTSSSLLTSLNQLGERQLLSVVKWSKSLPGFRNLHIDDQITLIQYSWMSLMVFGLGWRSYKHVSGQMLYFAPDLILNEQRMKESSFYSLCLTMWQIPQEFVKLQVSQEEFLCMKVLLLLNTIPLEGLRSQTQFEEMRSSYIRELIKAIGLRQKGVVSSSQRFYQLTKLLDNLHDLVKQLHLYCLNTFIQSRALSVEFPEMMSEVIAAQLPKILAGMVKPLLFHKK

[2] = Cmax in Sprague-Dawley rat at 1 mg/kg, iv by LC/MS/MS analysis; type: ADME, organism-based; design: dose 1 mg/kg, route intravenous; details: in vivo
Outline: (§1)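 Single intravenous dose to male Sprague–Dawley rats (n = 4). Jugular vein blood drawn at 0.05, 0.25, 0.5, 1, 2, 4, 8 and 24 h, heparin anticoagulant, plasma separated by centrifugation. Plasma drug level measured by LC/MS/MS.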

[3] = Cmax in Sprague-Dawley rat at 10 mg/kg, po by LC/MS/MS analysis; type: ADME, organism-based; design: dose 10 mg/kg, route oral; details: in vivo
Outline: (§2)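 Male Sprague–Dawley rats dosed orally (n = 4). Jugular vein blood sampled at 0.25, 0.5, 1, 2, 4, 6 and 24 h into heparin, plasma obtained by centrifugation. Concentrations determined by LC/MS/MS.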

[4] = Oral bioavailability (0 to infinity) in Sprague-Dawley rat at 10 mg/kg by LC/MS/MS analysis; type: ADME, organism-based; details: in vivo
Outline: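 Bioavailability from paired studies in male Sprague–Dawley rats: 1 mg/kg i.v. and 10 mg/kg p.o. (n = 4 each). Jugular vein heparinized plasma sampled up to 24 h, quantified by LC/MS/MS.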

[5] = Half life in Sprague-Dawley rat at 1 mg/kg, iv by LC/MS/MS analysis; type: ADME, organism-based; details: in vivo; outline: as §1
Rattus norvegicus [6] = assay: Antidepressant-like activity in Wistar rat assessed as decrease in immobility time at 100 mg/kg, po administered at 1, 5, 23.5 hrs prior to testing measured for 5 mins by forced swimming test relative to vehicle-treated control; type: functional; design: scale not given: the % may be the effect or the level left
[7] = AUC (0 to t) in Sprague-Dawley rat at 1 mg/kg, iv by LC/MS/MS analysis; type: ADME, organism-based; details: in vivo; outline: as §1
Rattus norvegicus [8] = assay: Antidepressant-like activity in Wistar rat assessed as immobility time at 100 mg/kg, po administered at 1, 5, 23.5 hrs prior to testing measured for 5 mins by forced swimming test (reference value: 211.3 to 232.2 secs); type: functional
Rattus norvegicus [9] = assay: Antidepressant-like activity in Wistar rat assessed as immobility time at 30 mg/kg, po administered at 1, 5, 23.5 hrs prior to testing measured for 5 mins by forced swimming test (reference value: 211.3 to 232.2 secs); type: functional
[10] = Volume of distribution at steady state in Sprague-Dawley rat at 1 mg/kg, iv by LC/MS/MS analysis; type: ADME, organism-based; details: in vivo, read-out: Vdss; outline: as §1
[11] = AUC (0 to infinity) in Sprague-Dawley rat at 10 mg/kg, po by LC/MS/MS analysis; type: ADME, organism-based; design: dose 10 mg/kg, time infinity, route oral; details: in vivo; outline: as §2

Chain of Estrogen receptor beta (Q92731 whole entry): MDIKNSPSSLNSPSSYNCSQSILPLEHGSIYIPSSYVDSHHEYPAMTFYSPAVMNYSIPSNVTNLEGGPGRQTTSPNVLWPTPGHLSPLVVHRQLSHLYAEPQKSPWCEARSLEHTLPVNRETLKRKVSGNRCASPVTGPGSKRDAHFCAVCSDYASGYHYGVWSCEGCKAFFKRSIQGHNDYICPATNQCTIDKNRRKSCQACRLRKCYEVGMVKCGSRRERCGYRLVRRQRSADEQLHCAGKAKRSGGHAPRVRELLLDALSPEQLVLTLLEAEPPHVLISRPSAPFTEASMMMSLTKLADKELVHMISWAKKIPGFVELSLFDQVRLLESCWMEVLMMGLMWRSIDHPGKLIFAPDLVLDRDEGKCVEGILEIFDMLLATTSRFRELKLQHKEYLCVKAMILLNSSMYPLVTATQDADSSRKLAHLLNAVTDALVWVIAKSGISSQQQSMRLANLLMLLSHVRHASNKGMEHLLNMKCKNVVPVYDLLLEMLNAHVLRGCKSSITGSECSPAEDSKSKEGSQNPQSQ

In the case of Cc1noc(C)c1-c1cc2c(c3c1CCC3)NC(C)(C)C(=O)C2(C)C, the Ki (Estrogen receptor beta) is reported as over 2300 nM, the Activity (Rattus norvegicus [1]) is reported as 75.9% and the IC50 (Glucocorticoid receptor) is reported as 30 nM. For the same compound, the Ki (Progesterone receptor) was 1480 nM, the Cmax [2] was 633 ng/mL and the Cmax [3] was 273 ng/mL. It also gave a bioavailability [4] of 59%, a half-life [5] of 3.2 h and an Activity (Rattus norvegicus [6]) of 80.7%. The AUC(0-t) [7] was 410 ng·h/mL, the Time (Rattus norvegicus [8]) was 187.3 s and the Time (Rattus norvegicus [9]) was 170.7 s. It also gave a Vd [10] of 6.13 L/kg and an AUC(0-inf) [11] of 2720 ng·h/mL.
